The source made the active and inactive calls. The rule behind the calls is not given here.
Key:
Hepatocyte = experiment: Stimulation of fat oxidation in human hepatocytes assessed as release of 3H2O from ss-oxidation of [9,10(n)-3[3H]palmitic acid after 4 hrs; assay type: functional, cell-based
Outline: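 Attached human hepatocytes washed with PBS, then incubated in DMEM with 5 μM ³H-palmitic acid (15000 Bq/ml), 0.2 mg/mL BSA, 500 μM L-carnitine, 0.1% DMSO, 25 mM glucose and inhibitor. Started with 0.5 μCi [³H]palmitate. ³H₂O release measured after 4 h by scintillation. Expressed as fold of the 0 μM control; means ± SEM (n = 4).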

[1] = target: T1, Peroxisome proliferator-activated receptor delta (Homo sapiens) (UniProt Q03181); experiment: Inhibition of PPARdelta
T1 sequence (whole entry): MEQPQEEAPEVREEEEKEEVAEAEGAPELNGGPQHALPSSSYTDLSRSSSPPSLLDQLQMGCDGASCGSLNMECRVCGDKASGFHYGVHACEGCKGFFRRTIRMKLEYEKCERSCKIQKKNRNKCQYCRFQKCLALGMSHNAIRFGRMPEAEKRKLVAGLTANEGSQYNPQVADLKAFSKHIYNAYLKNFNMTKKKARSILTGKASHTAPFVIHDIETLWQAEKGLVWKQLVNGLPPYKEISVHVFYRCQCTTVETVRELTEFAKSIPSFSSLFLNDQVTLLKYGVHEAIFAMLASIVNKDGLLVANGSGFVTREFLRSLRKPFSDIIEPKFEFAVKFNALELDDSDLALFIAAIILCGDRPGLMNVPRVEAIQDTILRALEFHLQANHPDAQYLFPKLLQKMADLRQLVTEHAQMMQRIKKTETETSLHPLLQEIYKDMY

[2] = AUC (0 to infinity) in Wistar rat plasma at 10 mg/kg, po; assay type: ADME, organism-based; parameters: time infinity, dose 10 mg/kg, route oral
Outline: (§1)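 Female Wistar rats given a single oral dose of 10 mg/kg in 10% DMSO. Plasma and liver sampled at eight time points over 24 h, three animals killed per time point. Drug levels measured by LC-MS/MS with an internal standard. […] Values are means ± SD (n = 3).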

[3] = Tmax in Wistar rat plasma at 10 mg/kg, po; assay type: ADME, organism-based; parameters: dose 10 mg/kg, route oral; outline: as §1
[4] = Oral bioavailability in Wistar rat at 10 mg/kg; assay type: ADME, organism-based; conditions: in vivo
[5] = Drug concentration in Wistar rat plasma at 10 mg/kg, po measured 6 hrs post dose; assay type: ADME, organism-based; parameters: dose 10 mg/kg, route oral; conditions: read-out: Drug uptake; outline: as §1
[6] = AUC (0 to infinity) in Wistar rat liver at 10 mg/kg, po; assay type: ADME, organism-based; parameters: time infinity, dose 10 mg/kg, route oral; outline: as §1
[7] = target: T2, Peroxisome proliferator-activated receptor gamma (Homo sapiens) (UniProt P37231); experiment: Inhibition of PPARgamma
T2 sequence (whole entry): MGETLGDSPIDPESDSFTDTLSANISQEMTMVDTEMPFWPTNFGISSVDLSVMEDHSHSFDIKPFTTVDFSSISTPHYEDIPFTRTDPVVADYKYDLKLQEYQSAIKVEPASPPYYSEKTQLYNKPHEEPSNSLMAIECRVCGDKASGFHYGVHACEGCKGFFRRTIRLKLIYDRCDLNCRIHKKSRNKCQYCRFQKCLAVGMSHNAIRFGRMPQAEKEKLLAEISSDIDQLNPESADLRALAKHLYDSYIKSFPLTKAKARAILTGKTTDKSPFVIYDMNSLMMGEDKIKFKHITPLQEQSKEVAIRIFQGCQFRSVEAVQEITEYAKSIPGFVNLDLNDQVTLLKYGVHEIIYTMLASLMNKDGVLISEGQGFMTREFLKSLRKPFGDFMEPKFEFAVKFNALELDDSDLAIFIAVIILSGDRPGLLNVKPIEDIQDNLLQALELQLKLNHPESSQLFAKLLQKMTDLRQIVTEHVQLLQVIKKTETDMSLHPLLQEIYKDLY

[8] = target: T3, Pyruvate carboxylase, mitochondrial (Bos taurus) (UniProt Q29RK2); experiment: Inhibition of bovine pyruvate carboxylase
T3 sequence (whole entry): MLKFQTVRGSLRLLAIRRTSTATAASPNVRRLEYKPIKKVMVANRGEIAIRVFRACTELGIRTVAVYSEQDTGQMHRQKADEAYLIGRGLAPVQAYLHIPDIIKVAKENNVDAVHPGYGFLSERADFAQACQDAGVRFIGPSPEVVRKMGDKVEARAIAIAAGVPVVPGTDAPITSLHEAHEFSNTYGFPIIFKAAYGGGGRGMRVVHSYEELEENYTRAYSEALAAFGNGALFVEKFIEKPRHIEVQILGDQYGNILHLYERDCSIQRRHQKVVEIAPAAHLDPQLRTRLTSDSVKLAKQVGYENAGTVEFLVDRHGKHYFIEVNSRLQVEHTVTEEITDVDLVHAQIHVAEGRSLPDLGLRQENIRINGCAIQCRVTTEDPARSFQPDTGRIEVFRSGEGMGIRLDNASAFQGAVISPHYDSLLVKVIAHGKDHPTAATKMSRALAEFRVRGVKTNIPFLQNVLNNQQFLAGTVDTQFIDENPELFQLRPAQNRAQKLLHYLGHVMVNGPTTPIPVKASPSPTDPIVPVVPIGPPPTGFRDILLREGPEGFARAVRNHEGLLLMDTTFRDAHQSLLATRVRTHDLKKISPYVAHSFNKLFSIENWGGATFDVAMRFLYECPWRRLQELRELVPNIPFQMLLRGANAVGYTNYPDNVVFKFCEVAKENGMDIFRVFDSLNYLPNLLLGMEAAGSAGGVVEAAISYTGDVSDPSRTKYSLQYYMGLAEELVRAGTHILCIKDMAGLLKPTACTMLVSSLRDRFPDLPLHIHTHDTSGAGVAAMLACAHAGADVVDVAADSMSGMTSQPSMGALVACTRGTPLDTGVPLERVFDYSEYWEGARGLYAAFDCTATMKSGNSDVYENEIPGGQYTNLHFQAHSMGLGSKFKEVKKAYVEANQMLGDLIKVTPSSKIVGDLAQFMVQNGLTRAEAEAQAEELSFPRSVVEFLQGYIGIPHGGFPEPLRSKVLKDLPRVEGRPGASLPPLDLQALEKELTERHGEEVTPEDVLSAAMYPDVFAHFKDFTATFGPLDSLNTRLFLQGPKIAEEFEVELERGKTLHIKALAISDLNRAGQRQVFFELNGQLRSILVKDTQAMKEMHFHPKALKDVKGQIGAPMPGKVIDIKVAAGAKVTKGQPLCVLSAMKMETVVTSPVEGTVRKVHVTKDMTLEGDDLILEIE

Rattus norvegicus = experiment: Plasma concentration in Wistar rat at 3 mg/kg, iv measured immediately after dosing; assay type: ADME, organism-based; parameters: dose 3 mg/kg, route intravenous; conditions: in vivo
Outline: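 Wistar rats given an intravenous bolus of 3 mg/kg in 5% solutol solution. Plasma sampled at eight time points over 24 h. Drug quantified by LC-MS/MS against an internal standard. C0h is the concentration immediately after dosing; AUC0-inf, clearance, t1/2 and Vdss were also derived.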

[9] = Cmax in Wistar rat plasma at 10 mg/kg, po; assay type: ADME, organism-based; parameters: dose 10 mg/kg, route oral; outline: as §1
[10] = Half life in Wistar rat liver at 10 mg/kg, po; assay type: ADME, organism-based; parameters: dose 10 mg/kg, route oral; outline: as §1
[11] = Drug concentration in Wistar rat liver at 10 mg/kg, po measured 6 hrs post dose; assay type: ADME, organism-based; parameters: dose 10 mg/kg, route oral; conditions: read-out: Drug uptake; outline: as §1

- inhibition [1]: inactive
- AUC(0-inf) [2]: 19 µM·h
- Tmax [3]: 2 h
- bioavailability [4]: 98%
- concentration at 6 h [5]: 1.59 µM
- AUC(0-inf) [6]: 120 µM·h
- inhibition [7]: inactive
- inhibition [8]: inactive
- concentration (Rattus norvegicus): 5.2 µM
- Cmax [9]: 3.5 µM
- half-life [10]: 3 h
- concentration at 6 h [11]: 7.59 µM
SMILES: CC(=O)N[C@@H](C)CCc1ccc(Oc2ccc(OC(C)C)nc2)cc1
- Activity (Hepatocyte): Dose-dependent effect

— ChEMBL document CHEMBL1629448, “Identification and synthesis of novel inhibitors of acetyl-CoA carboxylase with in vitro and in vivo efficacy on fat oxidation” (J Med Chem, 2010)
